This note sets out measurements from ChEMBL document CHEMBL1125416, “Synthesis and antiulcer activity of novel 5-(2-ethenyl substituted)-3(2H)-furanones” (1992).

Experiment [1] deals with Rattus norvegicus. As to the kind of experiment: Evaluated for the duration of cytoprotective effect, in Ethanol-Necrosis model, that causes inhibition of ulceration. Absolute ethanol was administered at 8 hr after dosing. Details: concentration or dose not given beside the values. It counts as functional. In a few lines: (§1)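 Male Sprague-Dawley rats (180–210 g), fasted 18–24 h with water available, dosed orally with drug or vehicle 4, 6 or 8 h before absolute ethanol (1 mL per rat po). Rats killed 1 h after ethanol, stomachs kept moist with saline and scored blind by ulcer size (mm²) and number per size class. Percent inhibition is taken against the vehicle group mean score.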

Experiment [2] deals with Rattus norvegicus. Put plainly: Inhibitory activity against ethanol-induced lesions, which was administered after 1 hr of oral dosing in pylorus-ligated rat model. It is filed as functional.
Experiment [3] concerns Rattus norvegicus. Put plainly: Inhibitory activity in acidified aspirin model at a dose of 50 mg/kg perorally. It counts as functional. Particulars: route oral. In a few lines: (§2)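 Male Sprague-Dawley rats (120–180 g), fasted 18–24 h with water ad libitum. Compound or vehicle given po (10 mL/kg) 30 min before acidified aspirin (aspirin powder in 0.35 M HCl, 5 mL/kg po). Stomachs excised 5 h after aspirin and graded by ulcer size and number. Percent inhibition versus vehicle, ≥10 rats per group.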

Experiment [4] is filed under the species Rattus norvegicus. Put plainly: Effective dose that inhibits formation of induced gastric lesions. It counts as functional. Particulars: Stomach. The gist of the method: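 Male Sprague-Dawley rats (180–210 g), fasted 18–24 h with water allowed, dosed orally 1 h before absolute ethanol (1 mL/rat po) and killed 1 h later. Lesions scored blind by size (mm²) and number, expressed as % inhibition versus vehicle mean. Groups of ≥10 rats; Dunnett's test (p < 0.01).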

Experiment [5] relates to Rattus norvegicus. As to the kind of experiment: Inhibitory activity In the indomethacin model at a dose of 120 mg/kg perorally. It counts as functional. The following applies: route oral. The gist of the method: (§3)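 In male Sprague-Dawley rats (120–170 g) fasted 18 h with water ad libitum, oral test compound was given 30 min before indomethacin (20 mg/kg po). Rats killed by cervical dislocation 4 h later; stomachs opened along the greater curvature, rinsed, and lesions graded by size and number. Percent inhibition versus control, ≥10 rats per group.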

Experiment [6] has as its system Rattus norvegicus. As to the kind of experiment: Inhibition against ethanol-induced lesions which was administered after 1 hr at a oral dosing of 25 mg/kg in pylorus-ligated rat model. It is filed as functional.
Experiment [7] deals with Rattus norvegicus. As to the kind of experiment: Evaluated for the duration of cytoprotective effect, in Ethanol-Necrosis model, that causes inhibition of ulceration. Absolute ethanol was administered at 4 hr after dosing. It counts as functional. Details: concentration or dose not given beside the values. The gist of the method:
as §1

The subject of experiment [8] is Rattus norvegicus. Put plainly: Inhibition against ethanol-induced lesions which was administered after 1 hr at a oral dosing of 10 mg/kg in pylorus-ligated rat model. It counts as functional.
Experiment [9] relates to Rattus norvegicus. Put plainly: Inhibitory activity In acidified aspirin model at a dose of 16 mg/kg perorally. It counts as functional. Particulars: route oral. The gist of the method: as §2
Experiment [10] relates to Rattus norvegicus. As to the kind of experiment: Inhibitory activity in the indomethacin model at a dose of 40 mg/kg perorally. It is filed as functional. The following applies: route oral. The gist of the method: as §3
Experiment [11] has as its system Rattus norvegicus. Put plainly: Inhibitory activity In acidified aspirin model at a dose of 40 mg/kg perorally. The following applies: route oral. It is filed as functional. In a few lines:
as §2

The test system of experiment [12] is Rattus norvegicus. Put plainly: Inhibitory activity In the indomethacin model at a dose of 111 mg/kg perorally. It is filed as functional. The following applies: route oral. The gist of the method:
as §3

For experiment [13], the system named is Rattus norvegicus. As to the kind of experiment: Compound was evaluated for the duration of cytoprotective effect, in Ethanol-Necrosis model, that causes inhibition of ulceration. Absolute ethanol was administered at 6 hr after dosing. It counts as functional. In a few lines:
as §1

Experiment [14] has as its system Rattus norvegicus. Put plainly: Compound was tested for inhibition against ethanol-induced lesions which was administered after 1 hr of oral dosing in rat ethanol-necrosis model.
The subject of experiment [15] is Rattus norvegicus. Put plainly: Compound was tested for inhibition against ethanol-induced lesions which was administered after 1 hr of at a oral dosing of 25 mg/kg in pylorus-ligated rat model. It is filed as functional.
For experiment [16], the system named is Rattus norvegicus. As to the kind of experiment: Compound was evaluated for the duration of cytoprotective effect, in Ethanol-Necrosis model, that causes inhibition of ulceration. Absolute ethanol was administered at 8 hr after dosing. It counts as functional. In a few lines:
as §1

The species entered for experiment [17] is Rattus norvegicus. Put plainly: Inhibitory activity In acidified aspirin model. It is filed as functional. In a few lines: as §2
Experiment [18] is filed under the species Rattus norvegicus. As to the kind of experiment: Inhibitory activity In the indomethacin model. It counts as functional. In a few lines: as §3

For `CC1(C)OC(/C=C/c2ccc(C#N)cc2)=CC1=O`, the Inhibition in experiment [1] is reported as 66%. Moreover, the ED50 was 12 mg/kg in experiment [2] and 50 mg/kg in [4]. The compound also yielded an inhibition in vivo at 50 mg/kg in [3] of 23%. This compound also had an inhibition in vivo at 120 mg/kg in experiment [5] of 70%.
Take `CC1(C)OC(/C=C/c2ccc(C(F)(F)F)cc2)=CC1=O`: at 25 mg/kg the inhibition in vivo in experiment [6] was 30%.
`CSc1ccc(/C=C/C2=CC(=O)C(C)(C)O2)cc1` registered an inhibition in vivo at 25 mg/kg in experiment [6] of 5%.
As to `CC1(c2ccccc2)OC(/C=C/c2ccccn2)=CC1=O` (configuration not stated), the Inhibition in [7] was 28%. Moreover, the ED50 amounted to 5 mg/kg in experiment [2] and 40 mg/kg in experiment [4].
Turning to `CC1(C)OC(/C=C/c2cc3ccccc3s2)=CC1=O`, the inhibition in vivo at 10 mg/kg in experiment [8] came to 17%.
With `CC1(C)OC(/C=C/c2ccoc2)=CC1=O`, at 10 mg/kg the inhibition in vivo in experiment [8] was 32%.
`CC1(c2ccccc2)OC(/C=C/c2cccnc2)=CC1=O` (configuration not stated) registered an inhibition in vivo at 10 mg/kg in experiment [8] of 44%.
`CC1(C)OC(/C=C/c2ccsc2)=CC1=O` showed an inhibition in vivo at 16 mg/kg in experiment [9] of 0%. Moreover, the inhibition in vivo at 40 mg/kg in experiment [10] came out at 65%. Besides, the Inhibition in experiment [1] is 62%. Also, the ED50 in [2] was determined as 4 mg/kg; in [4] it was 16 mg/kg.
Turning to `CC1(C)OC(c2ccc(Br)cc2)=CC1=O`, the inhibition in vivo at 25 mg/kg in [6] amounted to 36%.
`CC1(C)OC(/C=C/c2ccccn2)=CC1=O` gave an inhibition in vivo at 40 mg/kg in experiment [11] of 77%. The results for the Inhibition in experiment [1] and in experiment [7] were 76% and 67%, respectively. The inhibition in vivo at 111 mg/kg in experiment [12] came out at 72%. The ED50 was 10 mg/kg in experiment [2] and 40 mg/kg in experiment [4].
With `CC1(c2ccc(F)cc2)OC(/C=C/c2ccsc2)=CC1=O` (configuration not stated), the inhibition in vivo at 10 mg/kg in [8] was found to be 22%.
Regarding `Cn1cccc1/C=C/C1=CC(=O)C(C)(C)O1`, the inhibition in vivo at 10 mg/kg in [8] amounted to 32%.
With `CC1(C)OC(/C=C/C=C/c2ccc(Cl)cc2)=CC1=O`, testing at 10 mg/kg in experiment [8] gave an inhibition in vivo of 33%.
Take `CC1(C)OC(/C=C/c2ccc(Cl)cc2)=CC1=O`: the Inhibition in experiment [7] is 51%. The compound further gave an ED50 in [4] of 40 mg/kg.
`CC1(C)OC(/C=C/c2cnccn2)=CC1=O` returned an inhibition in vivo at 10 mg/kg in experiment [8] of 56%.
Still for that read-out and setting: the same measure for `CC1(c2ccccc2)OC(/C=C/c2ccc(C#N)cc2)=CC1=O` (configuration not stated): 4%.
`CC1(C)OC(c2ccc(C(F)(F)F)cc2)=CC1=O` yielded an inhibition in vivo at 25 mg/kg in experiment [6] of 39%.
In turn, `CC1(C)OC(/C=C/c2ccc(Cl)cc2Cl)=CC1=O` registered an inhibition in vivo at 25 mg/kg in experiment [6] of 20%.
In the case of `CC1(C)OC(/C=C/c2cccnc2)=CC1=O`, the results for the Inhibition in experiment [1], in experiment [7] and in [13] were 40%, 43% and 60%, respectively. The ED50 in experiment [2] is 9 mg/kg; in experiment [4] it was 40 mg/kg.
For the compound `CC1(C)OC(/C=C/c2ccc(F)c(F)c2)=CC1=O`, in experiment [14], the Inhibition turned out to be 47%.
For `CC1(C)OC(/C=C/c2ccc(F)cc2F)=CC1=O`, the Inhibition in experiment [7] is on record as 42%. For the same compound, the ED50 in experiment [2] was 11 mg/kg; in [4], 100 mg/kg.
`CC1(c2ccc(F)cc2)OC(/C=C/c2ccccn2)=CC1=O` (configuration not stated): in experiment [2], it took a dose of 3.5 mg/kg to reach the 50% effect level (ED50).
In the case of `CC1(C)OC(/C=C/c2ccc3ccccc3c2)=CC1=O`, 25 mg/kg produced 43% inhibition in vivo in [6].
In experiment [7], `CC1(c2ccccc2)OC(/C=C/c2ccncc2)=CC1=O` (configuration not stated) registered an Inhibition of 31%. In addition, the ED50 in experiment [2] stood at 6 mg/kg; in experiment [4], 24 mg/kg.
In experiment [8], `CC1(C)OC(/C=C/c2cccc(C#N)c2)=CC1=O` came in with an inhibition in vivo at 10 mg/kg of 68%.
`CC1(C)OC(/C=C/c2cccs2)=CC1=O` came in with an inhibition in vivo at 25 mg/kg in experiment [15] of 1%.
`CC1(C)OC(/C=C/c2ccc(S(C)(=O)=O)cc2)=CC1=O`: 25 mg/kg produced 56% inhibition in vivo in experiment [6].
For `CC1(C)OC(/C=C/c2ccc(F)cc2)=CC1=O`, the Inhibition in experiment [1] worked out at 25%; in experiment [7], 61%; in experiment [13], 50%. Also, the ED50 in experiment [2] worked out at 11 mg/kg; in experiment [4], 50 mg/kg.
Consider `CC1(C)OC(c2ccc(Cl)cc2)=CC1=O`, for which, in experiment [6], the inhibition in vivo at 25 mg/kg worked out at 29%.
Regarding `CC1(C)OC(/C=C/c2cc(Cl)cc(Cl)c2)=CC1=O`, in experiment [6], 25 mg/kg produced 63% inhibition in vivo.
On to `CC1(c2ccc(F)cc2)OC(/C=C/c2ccc(C#N)cc2)=CC1=O` (configuration not stated), for which, in [8], the inhibition in vivo at 10 mg/kg stood at 1%.
Same read-out and setting: the value for `CC1(c2ccccc2)OC(/C=C/c2ccsc2)=CC1=O` (configuration not stated) was 0%.
`CC1(C)OC(/C=C/c2ccccc2)=CC1=O` came in with an ED50 in experiment [2] of 17 mg/kg.
On the same count and under the same terms, the same measure for `CC1(C)OC(/C=C/c2ccnc3ccccc23)=CC1=O`: 2.5 mg/kg.
In turn, `CC1(C)OC(/C=C/c2ccc(Cl)c(Cl)c2)=CC1=O` yielded an inhibition in vivo at 25 mg/kg in [6] of 45%.
As for `C/C(=C\c1ccccc1)C1=CC(=O)C(C)(C)O1`, the inhibition in vivo at 10 mg/kg in experiment [8] is 0%.
`CC1(C)OC(c2ccccc2)=CC1=O`: in [2], it took a dose of 19 mg/kg to reach the 50% effect level (ED50).
Regarding `CC1(C)OC(/C=C/c2ccncc2)=CC1=O`, the figures for the ED50 in experiment [2] and in [4] were 4 mg/kg and 20 mg/kg, respectively. For the same compound, the Inhibition in experiment [13] is listed as 46%.
For `COc1ccc(C2=CC(=O)C(C)(C)O2)cc1`, the Inhibition in experiment [14] came to 30%.
Regarding `CC1(C)OC(/C=C/c2ccc(Br)cc2)=CC1=O`, the ED50 in experiment [2] was found to be 18 mg/kg.
`CC(=O)c1ccc2c(c1)C(=O)C1(CC1)O2` [SPIZOFURONE]: the Inhibition in [7] is 72%; in experiment [16] it was 0%; in experiment [17], 78%; in experiment [18], 95%; in experiment [13], 44%. Moreover, the ED50 came out at 10 mg/kg in [2] and 100 mg/kg in [4].
